Experimental data taken from PMC5384886 (International Journal for Parasitology: Drugs and Drug …, 2017).
Like-named read-outs stand apart in the source and are kept apart here.

Columns and labels:
[1] = system: PfDd2 (chloroquine-resistant) strain; test: In vitro P. falciparum whole cell assay; type: cell-based; settings: Plasmodium falciparum, 72 h, read-out: PfDd2 IC50
In short: (§1)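 Parasites synchronised to 95% ring stage with 5% sorbitol. Stocks: chloroquine in water, test compounds and dihydroartemisinin in DMSO, diluted in incomplete 1640 medium. Ring-stage cultures (1% parasitaemia, 2% haematocrit) exposed to serial dilutions for 72 h at 37 °C. Growth read by SYBR Green I fluorescence. IC50 from a sigmoidal growth fit.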

[2] = system: juvenile S. japonicum (schistosomula); test: In vitro assay for drug effect on juvenile S. japonicum; type: cell-based, Schistosoma japonicum; settings: 10 μg/mL
In short: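 Cercariae mechanically transformed to schistosomula and kept in RPMI 1640 with 5% FBS, 100 IU/mL penicillin and 100 μg/mL streptomycin at 37 °C, 5% CO2. 50 schistosomula/well exposed to compound at final 10 μg/mL for 72 h, in duplicate, with DMSO negative control. Activity, survival time, mortality and morphology scored microscopically at 12, 24, 48 and 72 h.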

β-hematin formation = test: Inhibition assay of β-hematin formation; type: biochemical; settings: for β-Hematin % Inhibition: at a concentration of 100 μM; for IC50: read-out: β-Hematin IC50
In short: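 NP-40 detergent-mediated β-hematin assay. Compound in DMSO plus NP-40 and water. Hematin was dissolved in DMSO (25 mM stock) and suspended in acetate buffer (pH 4.8; final 0.5 M). Incubated 4 h at 37 °C. Controls: DMSO (negative), chloroquine and amodiaquine (100 μM final). Pyridine-ferrichrome read-out: 5% v/v final pyridine, HEPES pH 7.4, extra acetone, 405 nm. % inhibition at 100 μM; IC50 from concentration series; triplicate, repeated twice.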

adult S. japonicum = test: In vitro assay for drug effect on adult S. japonicum; type: cell-based, Schistosoma japonicum; settings: 72 h
In short: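 Adult worms taken from infected mice 34–38 days post-infection, perfused with ice-cold heparinised HBSS, rinsed three times. Kept in RPMI 1640 with 10% calf serum, penicillin, streptomycin and amphotericin B. Four worm pairs per well, 2 h preincubation at 37 °C, 5% CO2, then compound at final 10 or 5 μg/mL; DMSO control. Scored at 24, 48, 72 h; death = no sucker/body movement for 2 min.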

[3] = Cytotoxicity assay on WI38 cells; type: cell-based, human; settings: human, WI38 cells (human embryonic lung fibroblasts)
In short: (§2)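 WI38 cells harvested at log phase and seeded at 10 000/well in DMEM or MEM with 10% FBS and 1% penicillin-streptomycin. After 12 h adherence at 37 °C, 5% CO2, 2-fold dilutions (final 50 to 1.57 μM) were added in triplicate for 2 days. MTT read-out: 4 h, DMSO solubilisation, 490 nm. CC50 is the mean of two independent experiments. SI = CC50/IC50 for each Pf strain.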

[4] = system: human embryonic lung fibroblast WI38; test: Cytotoxicity assay on WI38 cells; type: cell-based; settings: for SI CC50/IC50 (Pf3D7): CC50 WI38 / IC50 Pf3D7; for SI CC50/IC50 (PfDd2): CC50 WI38 / IC50 PfDd2
In short: as §2

[5] = system: Pf3D7 (chloroquine-sensitive) strain; test: In vitro P. falciparum whole cell assay; type: cell-based; settings: Plasmodium falciparum, 72 h, read-out: Pf3D7 IC50
In short: as §1

With CCCCNC[C@@H](O)Cn1c2ccc(Cl)cc2c2cc(Cl)ccc21 [(R)-7, (R)-1-(butylamino)-3-(3,6-dichloro-9H-carbazol-9-yl)propan-2-ol] the IC50 [1] was 172 ± 32 nM, the “Juvenile S. japonicum worm-killing” value [2] was “+” and the “β-Hematin % Inhibition” value (β-hematin formation) was 75.13%. For the same compound, the IC50 (β-hematin formation) was 119000 ± 7140 nM, the “Adult S. japonicum worm-killing” value (adult S. japonicum; 5 μg/mL) was “+” and the “Adult S. japonicum worm-killing” value (adult S. japonicum; 10 μg/mL) was “+”. For the same compound, the CC50 at 2 days [3] was 7690 nM, the “SI CC50/IC50 (Pf3D7)” value [4] was 22 and the “SI CC50/IC50 (PfDd2)” value [4] was 45. For the same compound, the IC50 [5] was 344 ± 54 nM.
In the case of CCCCNC[C@H](O)Cn1c2ccc(Cl)cc2c2cc(Cl)ccc21 [(S)-7, (S)-1-(butylamino)-3-(3,6-dichloro-9H-carbazol-9-yl)propan-2-ol], the IC50 [1] is reported as 112 ± 30 nM, the “Juvenile S. japonicum worm-killing” value [2] is reported as “+” and the “β-Hematin % Inhibition” value (β-hematin formation) is reported as 80.09%. For the same compound, the IC50 (β-hematin formation) was 106000 ± 8420 nM, the “Adult S. japonicum worm-killing” value (adult S. japonicum; 5 μg/mL) was “+” and the “Adult S. japonicum worm-killing” value (adult S. japonicum; 10 μg/mL) was “+”. For the same compound, the CC50 at 2 days [3] was 9340 nM, the “SI CC50/IC50 (Pf3D7)” value [4] was 24 and the “SI CC50/IC50 (PfDd2)” value [4] was 83. The IC50 [5] was 378 ± 91 nM.
For CCN(CC)Cc1cc(Nc2ccnc3cc(Cl)ccc23)ccc1O [Amodiaquine, reference compound], the “β-Hematin % Inhibition” value (β-hematin formation) was 100% and the IC50 (β-hematin formation) was 15900 ± 1290 nM.
In the case of CCN(CC)CCCC(C)Nc1ccnc2cc(Cl)ccc12 (stereo not drawn) [Chloroquine, reference compound], the IC50 [1] is reported as 231 ± 24 nM, the “β-Hematin % Inhibition” value (β-hematin formation) is reported as 97.8% and the IC50 (β-hematin formation) is reported as 61000 ± 5550 nM. The IC50 (β-hematin formation; listed as chloroquine) was 61000 nM and the IC50 [5] was 15 ± 8 nM.
In the case of OC(CN1CCCC1)Cn1c2ccc(Cl)cc2c2cc(Cl)ccc21 (stereo not drawn) [Compound 3, 1-(3,6-Dichloro-9H-carbazol-9-yl)-3-(pyrrolidin-1-yl)propan-2-ol], the “β-Hematin % Inhibition” value (β-hematin formation) is reported as 10.76%, the “Adult S. japonicum worm-killing” value (adult S. japonicum; 10 μg/mL) is reported as “+” and the IC50 [5] is reported as 2670 ± 870 nM.
In the case of OC(CN1CCCCC1)Cn1c2ccc(Cl)cc2c2cc(Cl)ccc21 (stereo not drawn) [Compound 4, 1-(3,6-Dichloro-9H-carbazol-9-yl)-3-(piperidin-1-yl)propan-2-ol], the “Adult S. japonicum worm-killing” value (adult S. japonicum; 10 μg/mL) is reported as “+”.
With OC(CN1CCOCC1)Cn1c2ccc(Cl)cc2c2cc(Cl)ccc21 (stereo not drawn) [Compound 5, 1-(3,6-Dichloro-9H-carbazol-9-yl)-3-morpholinopropan-2-ol] the “β-Hematin % Inhibition” value (β-hematin formation) was 0% and the IC50 [5] was 1290 ± 329 nM.
For CCCCCCNCC(O)Cn1c2ccc(Cl)cc2c2cc(Cl)ccc21 (stereo not drawn) [Compound 9, 1-(3,6-Dichloro-9H-carbazol-9-yl)-3-(hexylamino)propan-2-ol], the IC50 [1] was 47 ± 10 nM, the “Juvenile S. japonicum worm-killing” value [2] was “+” and the “β-Hematin % Inhibition” value (β-hematin formation) was 81.85%. The IC50 (β-hematin formation) was 55000 ± 5870 nM, the “Adult S. japonicum worm-killing” value (adult S. japonicum; 5 μg/mL) was “±” and the “Adult S. japonicum worm-killing” value (adult S. japonicum; 10 μg/mL) was “+”. For the same compound, the CC50 at 2 days [3] was 5920 nM, the “SI CC50/IC50 (Pf3D7)” value [4] was 22 and the “SI CC50/IC50 (PfDd2)” value [4] was 126. It also gave an IC50 [5] of 274 ± 63 nM.
For CCCCCCCNCC(O)Cn1c2ccc(Cl)cc2c2cc(Cl)ccc21 (stereo not drawn) [Compound 10, 1-(3,6-Dichloro-9H-carbazol-9-yl)-3-(heptylamino)propan-2-ol], the IC50 [1] was 54 ± 10 nM, the “Juvenile S. japonicum worm-killing” value [2] was “+” and the “β-Hematin % Inhibition” value (β-hematin formation) was 74.74%. The IC50 (β-hematin formation) was 91600 ± 4670 nM, the “Adult S. japonicum worm-killing” value (adult S. japonicum; 5 μg/mL) was “±” and the “Adult S. japonicum worm-killing” value (adult S. japonicum; 10 μg/mL) was “+”. For the same compound, the CC50 at 2 days [3] was 5140 nM, the “SI CC50/IC50 (Pf3D7)” value [4] was 28 and the “SI CC50/IC50 (PfDd2)” value [4] was 95. The IC50 [5] was 179 ± 44 nM.
For CCCCCCCCNCC(O)Cn1c2ccc(Cl)cc2c2cc(Cl)ccc21 (stereo not drawn) [Compound 11, 1-(3,6-Dichloro-9H-carbazol-9-yl)-3-(octylamino)propan-2-ol], the IC50 [1] was 54 ± 6 nM, the “Juvenile S. japonicum worm-killing” value [2] was “+” and the “β-Hematin % Inhibition” value (β-hematin formation) was 50.59%. For the same compound, the IC50 (β-hematin formation) was 65400 ± 4900 nM, the “Adult S. japonicum worm-killing” value (adult S. japonicum; 5 μg/mL) was “±” and the “Adult S. japonicum worm-killing” value (adult S. japonicum; 10 μg/mL) was “+”. For the same compound, the CC50 at 2 days [3] was 3770 nM, the “SI CC50/IC50 (Pf3D7)” value [4] was 29 and the “SI CC50/IC50 (PfDd2)” value [4] was 70. For the same compound, the IC50 [5] was 132 ± 59 nM.
C[C@H]1[C@@H](O)O[C@@H]2O[C@@]3(C)CC[C@H]4[C@H](C)CC[C@@H]1[C@@]24OO3 [Dihydroartemisinin, reference compound] gave an IC50 [1] of 5 ± 0.2 nM.
For O=C(C1CCCCC1)N1CC(=O)N2CCc3ccccc3C2C1 (stereo not drawn) [Praziquantel, reference compound], the “Adult S. japonicum worm-killing” value (adult S. japonicum; 5 μg/mL) was “+” and the “Adult S. japonicum worm-killing” value (adult S. japonicum; 10 μg/mL) was “+”.
